Experimental data as given in article PMC6637745 (Journal of medicinal chemistry, 2018).

Tests used:
brain MT [1] = experiment: microPET imaging in rats; format: in vivo; settings: male Sprague—Dawley rats, n = 2
Procedure, shortened: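 Anaesthetised Sprague–Dawley rats (n = 2) were transmission-scanned on a Trifoil PET/CT. The [11C] tracer (100 ± 20 μCi) was injected into the tail vein and acquired for 60 min. Reconstruction used attenuation correction, Fourier rebinning and filtered back-projection, and images were summed over 0–60 min.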

brain MT [2] = experiment: microPET imaging in mice, baseline and blocking; format: in vivo, athymic nude male mice
Procedure, shortened: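 Mice were anaesthetised and transmission-scanned on a Trifoil PET/CT. The [11C] tracer (50 ± 10 μCi) was given by tail vein, followed by 60 min dynamic acquisition. Images were reconstructed with attenuation correction, Fourier rebinning and filtered back-projection, and summed over 0–60 min. In blocking scans, unlabelled test compound (5 mg/kg iv) was given before the tracer, with n = 3.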

[3] = Baseline ex vivo biodistribution; format: in vivo, male white mice; settings: mouse brain, followed by gradual washout
[4] = Lipophilicity by shake flask method; format: physicochemical; settings: 1-octanol / phosphate buffer, n = 4
Procedure, shortened: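 The [11C]-labelled test compound was partitioned between 1-octanol and freshly prepared phosphate buffer by shake flask, and the result expressed as log Poct/water.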

MT = experiment: Blocking biodistribution with cold MPC-6827; format: in vivo, male white mice
Procedure, shortened: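 This was a blocking biodistribution. Unlabelled test compound (5 mg/kg iv) was given 20 min before tail-vein injection of the [11C] tracer at 100 ± 20 μCi in 10% ethanol–saline, with no anaesthesia. Tissues were harvested at 30 min, gamma-counted and expressed as %ID/g, with n = 3. Specific binding was taken from blocked versus baseline uptake.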

[5] = Stability in ethanol–saline formulation; format: physicochemical; settings: 5% ethanol–saline formulation, sterile conditions, 4 h, n = 4
Procedure, shortened: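 The stability of the [11C]-labelled test compound was checked by reverse-phase HPLC with photodiode-array and sodium iodide radioactivity detectors.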

oxytocin = oxytocin (Homo sapiens, UniProt P30559); experiment: NIMH-PDSP binding affinity panel
smoothened = smoothened (Homo sapiens, UniProt Q99835); experiment: NIMH-PDSP binding affinity panel
cancer animal models = settings: variety of cancer animal models; cited from earlier work
KOP = KOP (Homo sapiens, UniProt P41145); experiment: NIMH-PDSP binding affinity panel
D1-D5 = experiment: NIMH-PDSP binding affinity panel; settings: read-out: affinity; D1-D5 dopamine
SERT = SERT (Homo sapiens, UniProt P31645); experiment: NIMH-PDSP binding affinity panel
MDR1 = MDR1 (Homo sapiens, UniProt P08183); experiment: NIMH-PDSP binding affinity panel
Na + channel = experiment: NIMH-PDSP binding affinity panel; settings: read-out: affinity
NMΔA = experiment: NIMH-PDSP binding affinity panel; settings: read-out: affinity
PKC = experiment: NIMH-PDSP binding affinity panel; settings: read-out: affinity, protein kinase C
AMPA = experiment: NIMH-PDSP binding affinity panel; settings: read-out: affinity
NET = NET (Homo sapiens, UniProt P23975); experiment: NIMH-PDSP binding affinity panel
M (muscarinic) = experiment: NIMH-PDSP binding affinity panel; settings: read-out: affinity
NOP = NOP (Homo sapiens, UniProt P41146); experiment: NIMH-PDSP binding affinity panel
A (adenosine) = experiment: NIMH-PDSP binding affinity panel; settings: read-out: affinity
[6] = molecular target: EP (prostanoid receptors); experiment: NIMH-PDSP binding affinity panel; settings: read-out: affinity
DAT = DAT (Homo sapiens, UniProt Q01959); experiment: NIMH-PDSP binding affinity panel
β1–3 = experiment: NIMH-PDSP binding affinity panel; settings: read-out: affinity
5-HT3-7 = experiment: NIMH-PDSP binding affinity panel; settings: read-out: affinity
[7] = over 100 cancer patients including GBM; cited from earlier work
α1A-1C = experiment: NIMH-PDSP binding affinity panel; settings: read-out: affinity
VMAT 1,2 = experiment: NIMH-PDSP binding affinity panel; settings: read-out: affinity; VMAT 1,2, vesicular monoamine transporter
DOR = DOR (Homo sapiens, UniProt P41143); experiment: NIMH-PDSP binding affinity panel
mGluR = experiment: NIMH-PDSP binding affinity panel; settings: read-out: affinity, metabotropic glutamate receptors
α2A-2C = experiment: NIMH-PDSP binding affinity panel; settings: read-out: affinity
5-HT2A-2C = experiment: NIMH-PDSP binding affinity panel; settings: read-out: affinity
KA (kainate) = experiment: NIMH-PDSP binding affinity panel; settings: read-out: affinity
I = experiment: NIMH-PDSP binding affinity panel; settings: read-out: affinity
BZP (benzodiazepine) = experiment: NIMH-PDSP binding affinity panel; settings: read-out: affinity
PBR = PBR (Homo sapiens, UniProt P30536); experiment: NIMH-PDSP binding affinity panel
[8] = rodents, blood; cited from earlier work
5-HT1A-1E = experiment: NIMH-PDSP binding affinity panel; settings: read-out: affinity
NT (neurotrophin) = experiment: NIMH-PDSP binding affinity panel; settings: read-out: affinity
CB1, CB2 = experiment: NIMH-PDSP binding affinity panel; settings: read-out: affinity; CB1, CB2 cannabinoid
σ2 = σ2 (Homo sapiens, UniProt Q5BJF2); experiment: NIMH-PDSP binding affinity panel
Ca+ channel = experiment: NIMH-PDSP binding affinity panel; settings: read-out: affinity
H1 = H1 (Homo sapiens, UniProt P35367); experiment: NIMH-PDSP binding affinity panel
NK (neurokinin) = experiment: NIMH-PDSP binding affinity panel; settings: read-out: affinity
GABA = experiment: NIMH-PDSP binding affinity panel; settings: read-out: affinity
HERG = HERG (Homo sapiens, UniProt Q12809); experiment: NIMH-PDSP binding affinity panel
[9] = molecular target: all other tested biogenic brain receptors, transporters, enzymes, and protein targets; experiment: NIMH-PDSP binding affinity panel; settings: all other tested targets except H4R and σ1R
[10] = 30 min, MPC-6827 5 mg/kg iv 20 min prior to radioligand, n = 3

Sequence of HERG (Q12809 whole entry): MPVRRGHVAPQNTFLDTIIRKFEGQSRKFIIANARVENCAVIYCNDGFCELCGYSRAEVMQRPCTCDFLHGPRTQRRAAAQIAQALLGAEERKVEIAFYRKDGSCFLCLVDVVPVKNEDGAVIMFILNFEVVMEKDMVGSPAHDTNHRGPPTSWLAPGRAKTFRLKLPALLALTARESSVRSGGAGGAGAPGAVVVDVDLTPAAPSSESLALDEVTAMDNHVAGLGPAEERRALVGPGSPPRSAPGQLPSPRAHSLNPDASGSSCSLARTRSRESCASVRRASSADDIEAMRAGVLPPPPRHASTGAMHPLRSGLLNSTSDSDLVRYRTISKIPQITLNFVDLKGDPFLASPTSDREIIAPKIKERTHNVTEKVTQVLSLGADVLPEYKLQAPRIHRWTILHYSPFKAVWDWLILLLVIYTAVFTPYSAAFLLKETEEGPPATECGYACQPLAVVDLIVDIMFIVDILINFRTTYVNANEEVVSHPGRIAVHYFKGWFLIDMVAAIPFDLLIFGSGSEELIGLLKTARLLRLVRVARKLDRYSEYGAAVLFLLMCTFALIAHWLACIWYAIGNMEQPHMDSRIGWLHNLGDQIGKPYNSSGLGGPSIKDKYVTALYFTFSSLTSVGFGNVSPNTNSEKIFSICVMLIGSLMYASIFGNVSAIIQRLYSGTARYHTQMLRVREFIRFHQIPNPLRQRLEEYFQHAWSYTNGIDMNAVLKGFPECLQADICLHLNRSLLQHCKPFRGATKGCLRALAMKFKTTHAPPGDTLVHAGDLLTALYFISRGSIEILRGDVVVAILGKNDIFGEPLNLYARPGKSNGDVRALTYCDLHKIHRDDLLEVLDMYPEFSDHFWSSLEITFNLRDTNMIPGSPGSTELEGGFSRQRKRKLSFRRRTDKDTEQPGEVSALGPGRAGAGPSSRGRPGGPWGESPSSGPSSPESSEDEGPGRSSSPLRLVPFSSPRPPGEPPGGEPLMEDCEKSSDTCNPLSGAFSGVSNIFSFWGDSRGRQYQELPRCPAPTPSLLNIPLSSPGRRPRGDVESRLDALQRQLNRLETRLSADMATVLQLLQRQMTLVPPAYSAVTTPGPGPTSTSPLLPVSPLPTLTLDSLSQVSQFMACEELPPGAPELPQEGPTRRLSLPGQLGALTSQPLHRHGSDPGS
Sequence of smoothened (Q99835 28-787): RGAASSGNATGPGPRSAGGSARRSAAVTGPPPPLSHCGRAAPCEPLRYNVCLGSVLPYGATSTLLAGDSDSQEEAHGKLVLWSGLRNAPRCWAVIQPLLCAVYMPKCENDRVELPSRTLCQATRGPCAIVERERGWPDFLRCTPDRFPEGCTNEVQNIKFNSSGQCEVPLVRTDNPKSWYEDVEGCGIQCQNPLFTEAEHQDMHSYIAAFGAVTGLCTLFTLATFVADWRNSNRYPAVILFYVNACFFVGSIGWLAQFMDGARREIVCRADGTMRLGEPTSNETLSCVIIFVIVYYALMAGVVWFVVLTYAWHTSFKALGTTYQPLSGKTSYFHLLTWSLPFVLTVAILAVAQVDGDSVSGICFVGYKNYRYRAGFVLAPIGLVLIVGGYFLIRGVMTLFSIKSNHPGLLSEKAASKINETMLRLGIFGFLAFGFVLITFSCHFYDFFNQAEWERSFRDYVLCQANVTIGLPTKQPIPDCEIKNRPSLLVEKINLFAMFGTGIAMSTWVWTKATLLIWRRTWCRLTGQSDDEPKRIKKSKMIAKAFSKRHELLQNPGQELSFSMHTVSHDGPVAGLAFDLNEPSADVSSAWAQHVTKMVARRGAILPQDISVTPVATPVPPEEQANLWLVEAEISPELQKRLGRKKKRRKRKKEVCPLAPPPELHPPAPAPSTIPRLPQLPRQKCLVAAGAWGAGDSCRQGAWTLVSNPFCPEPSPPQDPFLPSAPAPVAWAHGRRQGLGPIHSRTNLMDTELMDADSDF
Sequence of DOR (P41143 whole entry): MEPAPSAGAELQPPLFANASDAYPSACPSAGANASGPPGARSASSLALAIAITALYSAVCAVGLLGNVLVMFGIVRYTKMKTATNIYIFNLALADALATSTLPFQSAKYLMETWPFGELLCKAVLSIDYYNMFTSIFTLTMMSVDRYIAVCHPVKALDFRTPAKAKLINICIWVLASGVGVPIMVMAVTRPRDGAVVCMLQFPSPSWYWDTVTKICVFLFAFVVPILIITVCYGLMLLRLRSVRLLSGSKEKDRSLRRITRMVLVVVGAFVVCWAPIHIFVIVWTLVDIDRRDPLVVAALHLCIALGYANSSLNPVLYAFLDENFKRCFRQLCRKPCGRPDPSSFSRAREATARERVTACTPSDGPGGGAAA
Sequence of H1 (P35367 whole entry): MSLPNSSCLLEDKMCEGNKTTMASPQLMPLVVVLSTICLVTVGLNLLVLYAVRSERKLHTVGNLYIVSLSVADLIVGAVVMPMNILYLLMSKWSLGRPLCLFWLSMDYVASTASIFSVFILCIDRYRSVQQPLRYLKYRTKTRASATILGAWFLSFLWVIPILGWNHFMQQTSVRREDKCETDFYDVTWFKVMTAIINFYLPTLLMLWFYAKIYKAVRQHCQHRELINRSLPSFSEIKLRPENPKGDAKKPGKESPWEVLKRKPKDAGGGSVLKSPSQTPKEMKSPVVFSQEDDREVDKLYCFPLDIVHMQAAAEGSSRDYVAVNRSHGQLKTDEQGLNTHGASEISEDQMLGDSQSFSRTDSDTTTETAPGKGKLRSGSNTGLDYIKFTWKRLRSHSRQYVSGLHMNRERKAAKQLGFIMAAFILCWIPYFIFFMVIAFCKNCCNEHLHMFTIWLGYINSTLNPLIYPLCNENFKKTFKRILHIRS
Sequence of NOP (P41146 whole entry): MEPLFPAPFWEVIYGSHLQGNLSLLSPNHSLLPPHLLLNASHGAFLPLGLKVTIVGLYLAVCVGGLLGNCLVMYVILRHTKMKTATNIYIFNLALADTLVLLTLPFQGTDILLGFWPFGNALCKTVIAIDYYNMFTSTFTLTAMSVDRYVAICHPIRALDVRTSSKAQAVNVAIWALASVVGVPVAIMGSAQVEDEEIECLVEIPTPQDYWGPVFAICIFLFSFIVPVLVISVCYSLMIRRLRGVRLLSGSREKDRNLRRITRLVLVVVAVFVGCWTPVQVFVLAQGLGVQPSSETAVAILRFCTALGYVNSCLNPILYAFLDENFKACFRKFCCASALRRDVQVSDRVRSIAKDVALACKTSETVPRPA
Sequence of NET (P23975 whole entry): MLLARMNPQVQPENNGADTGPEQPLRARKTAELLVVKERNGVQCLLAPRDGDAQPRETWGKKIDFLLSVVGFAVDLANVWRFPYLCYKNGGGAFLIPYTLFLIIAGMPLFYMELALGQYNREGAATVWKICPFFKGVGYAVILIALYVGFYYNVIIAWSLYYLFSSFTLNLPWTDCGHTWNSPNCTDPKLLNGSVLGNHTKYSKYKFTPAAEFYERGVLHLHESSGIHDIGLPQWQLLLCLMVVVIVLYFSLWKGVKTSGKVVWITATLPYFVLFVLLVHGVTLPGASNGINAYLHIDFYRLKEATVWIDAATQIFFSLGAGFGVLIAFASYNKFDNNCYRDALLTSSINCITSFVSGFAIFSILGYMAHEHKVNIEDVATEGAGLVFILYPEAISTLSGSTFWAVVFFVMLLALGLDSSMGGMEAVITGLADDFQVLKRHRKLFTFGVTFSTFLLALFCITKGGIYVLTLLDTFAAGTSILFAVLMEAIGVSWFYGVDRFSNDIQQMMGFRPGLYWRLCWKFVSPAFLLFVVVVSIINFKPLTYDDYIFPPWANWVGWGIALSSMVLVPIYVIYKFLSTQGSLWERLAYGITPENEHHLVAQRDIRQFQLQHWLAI
Sequence of SERT (P31645 whole entry, species assumed): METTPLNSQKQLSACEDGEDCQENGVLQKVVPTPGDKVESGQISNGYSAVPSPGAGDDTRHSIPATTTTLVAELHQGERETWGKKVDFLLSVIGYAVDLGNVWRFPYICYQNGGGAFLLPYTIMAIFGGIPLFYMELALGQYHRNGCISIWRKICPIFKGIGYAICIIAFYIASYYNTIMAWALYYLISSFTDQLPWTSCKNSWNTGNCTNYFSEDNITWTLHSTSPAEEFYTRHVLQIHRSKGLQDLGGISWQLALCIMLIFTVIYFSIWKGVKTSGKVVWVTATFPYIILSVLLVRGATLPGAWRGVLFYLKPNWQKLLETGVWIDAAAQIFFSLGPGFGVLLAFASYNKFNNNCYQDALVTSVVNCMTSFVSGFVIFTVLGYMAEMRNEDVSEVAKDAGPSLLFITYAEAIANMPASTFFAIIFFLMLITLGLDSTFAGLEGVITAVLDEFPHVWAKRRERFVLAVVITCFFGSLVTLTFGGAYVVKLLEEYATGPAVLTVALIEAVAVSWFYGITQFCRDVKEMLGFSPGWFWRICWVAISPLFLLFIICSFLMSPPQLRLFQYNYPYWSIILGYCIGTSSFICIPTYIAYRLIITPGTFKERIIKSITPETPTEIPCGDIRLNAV
Sequence of DAT (Q01959 whole entry, species assumed): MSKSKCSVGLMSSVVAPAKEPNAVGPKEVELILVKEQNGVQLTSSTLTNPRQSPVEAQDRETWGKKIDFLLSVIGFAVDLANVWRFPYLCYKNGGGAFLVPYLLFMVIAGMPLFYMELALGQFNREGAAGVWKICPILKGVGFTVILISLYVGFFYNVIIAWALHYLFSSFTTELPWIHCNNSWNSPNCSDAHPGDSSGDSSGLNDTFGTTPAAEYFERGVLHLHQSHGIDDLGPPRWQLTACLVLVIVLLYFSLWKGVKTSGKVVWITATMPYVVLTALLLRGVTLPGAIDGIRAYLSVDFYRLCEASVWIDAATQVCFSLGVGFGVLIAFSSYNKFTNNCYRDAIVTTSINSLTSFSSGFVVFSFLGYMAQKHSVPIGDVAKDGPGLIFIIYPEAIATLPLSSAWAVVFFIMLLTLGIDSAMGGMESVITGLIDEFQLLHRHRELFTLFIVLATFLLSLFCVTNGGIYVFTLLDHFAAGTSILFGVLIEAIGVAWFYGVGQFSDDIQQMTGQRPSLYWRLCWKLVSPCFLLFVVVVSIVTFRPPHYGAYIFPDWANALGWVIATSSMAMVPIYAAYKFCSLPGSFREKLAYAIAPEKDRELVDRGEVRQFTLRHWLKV

In the case of `Cc1nc(N(C)c2ccc(O[11CH3])cc2)c2ccccc2n1` [[^11C]MPC-6827], the “BBB penetration and brain retention (microPET)” value (brain MT [1]) is reported as “BBB penetration and excellent retention”, the “BBB penetration and brain retention (microPET)” value (brain MT [2]; athymic nude male mice, n = 3, 0–60 min) is reported as “penetrates the BBB and shows excellent retention in mouse brain” and the “radioligand binding in thyroid or salivary gland during blocking (microPET)” value (brain MT [2]; blocking with 5 mg/kg MPC-6827, mice) is reported as “displaced”. The “blocking of brain activity (microPET)” value (brain MT [2]; iv 5 mg/kg unlabeled MPC-6827, n = 3) was “substantially blocked”, the “time of peak brain activity” value [3] was 5 min and the “log Poct/water” value [4] was 3.8. For the same compound, the “specific binding in brain” value (MT; [10]) was 70%, the “specific binding in heart” value (MT; [10]) was 16% and the “specific binding in lungs” value (MT; [10]) was 30%. The “specific binding in muscles” value (MT; [10]) was 60%, the “specific binding in pancreas” value (MT; [10]) was 20% and the “specific binding in the rest of the tested regions” value (MT; 30 min, regions other than brain, muscles, spleen, lungs, pancreas, heart) was “no significant specific binding”. For the same compound, the “displacement of kidney and liver binding” value (MT; blocking with cold MPC-6827, mice) was “not displaced”, the “ratio of specific to nonspecific binding in brain relative to muscle” value (MT; brain vs muscle, Figure 1B) was 10 times and the stability in formulation [5] was “stable”.
In the case of `COc1ccc(N(C)c2nc(C)nc3ccccc23)cc1` [MPC-6827], the Ki (oxytocin) is listed as over 10 µM, the Ki (smoothened) is listed as over 10 µM and the “tumor growth in cancer animal models” value (cancer animal models) is listed as “suppression of tumor growth”. It also gave a Ki (KOP) of over 10 µM, a Ki (D1-D5) of over 10 µM and a Ki (SERT) of over 10 µM. For the same compound, the Ki (MDR1) was over 10 µM, the Ki (Na + channel) was over 10 µM and the Ki (NMΔA) was over 10 µM. It also gave a Ki (PKC) of over 10 µM, a Ki (AMPA) of over 10 µM and a Ki (NET) of over 10 µM. It also gave a Ki (M (muscarinic)) of over 10 µM, a Ki (NOP) of over 10 µM and a Ki (A (adenosine)) of over 10 µM. For the same compound, the Ki [6] was over 10 µM, the Ki (DAT) was over 10 µM and the Ki (β1–3) was over 10 µM. For the same compound, the Ki (5-HT3-7) was over 10 µM, the “safety in human subjects” value [7] was “proven to be safe” and the Ki (α1A-1C) was over 10 µM. For the same compound, the Ki (VMAT 1,2) was over 10 µM, the Ki (DOR) was over 10 µM and the Ki (mGluR) was over 10 µM. The Ki (α2A-2C) was over 10 µM, the Ki (5-HT2A-2C) was over 10 µM and the Ki (KA (kainate)) was over 10 µM. For the same compound, the Ki (I) was over 10 µM, the Ki (BZP (benzodiazepine)) was over 10 µM and the Ki (PBR) was over 10 µM. For the same compound, the plasma binding [8] was 98.2%, the Ki (5-HT1A-1E) was over 10 µM and the Ki (NT (neurotrophin)) was over 10 µM. It also gave a Ki (CB1, CB2) of over 10 µM, a Ki (σ2) of over 10 µM and a Ki (Ca+ channel) of over 10 µM. For the same compound, the Ki (H1) was over 10 µM, the Ki (NK (neurokinin)) was over 10 µM and the Ki (GABA) was over 10 µM. It also gave a Ki (HERG) of over 10 µM and a Ki [9] of over 10 µM.
